Tests used:
[1] = system: Blood; test: Biodistribution in blood of 9L-glioma bearing rat at 1 to 3 mCi, iv after 5 mins; type: ADME, organism-based; settings: in vivo
How it was run: (§1)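 9L-glioma rats (200–300 g) given 1–3 mCi of [¹¹C]- or [¹⁸F]-labelled tracer iv by tail vein while consciously restrained. At 5 or 20 min they were decapitated under halothane anaesthesia. Tissues were excised and weighed, and decay-corrected radioactivity was counted by gamma counter. Values are %ID/g, averaged over three rats per time point.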

[2] = system: Blood; test: Biodistribution in blood of 9L-glioma bearing rat at 1 to 3 mCi, iv after 30 mins; type: ADME, organism-based; settings: in vivo, 0.5 h
How it was run: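 Blood was weighed and gamma-counted with decay correction, and results are expressed as %ID/g. Total blood activity assumed a blood mass of 7% of body mass. n = 3, mean.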

[3] = Biodistribution in R-ventricle of 9L-glioma bearing rat at 1 to 3 mCi, iv after 5 mins; type: ADME, organism-based, Heart right ventricle; settings: in vivo; how it was run: as §1
[4] = Biodistribution in R-Atrium of 9L-glioma bearing rat at 1 to 3 mCi, iv after 30 mins; type: ADME, organism-based, Right cardiac atrium; settings: in vivo, 0.5 h
How it was run: (§2)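 At 30 min they were decapitated under halothane anaesthesia. Tissues were excised, weighed and gamma-counted with decay correction. Values are %ID/g, averaged over three rats.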

[5] = system: Septum; test: Biodistribution in septum of 9L-glioma bearing rat at 1 to 3 mCi, iv after 30 mins; type: ADME, organism-based; settings: in vivo, 0.5 h; how it was run: as §2
[6] = system: Septum; test: Biodistribution in septum of 9L-glioma bearing rat at 1 to 3mCi, iv after 5 mins; type: ADME, organism-based; settings: in vivo; how it was run: as §1
[7] = system: 9L; test: Biodistribution in tumor of 9L-glioma bearing rat at 1 to 3 mCi, iv after 5 mins; type: ADME, organism-based; settings: in vivo; how it was run: as §1
[8] = Biodistribution in L-Atrium of 9L-glioma bearing rat at 1 to 3 mCi, iv after 5 mins; type: ADME, organism-based; settings: in vivo; how it was run: as §1
[9] = system: Liver; test: Biodistribution in liver of 9L-glioma bearing rat at 1 to 3 mCi, iv after 30 mins; type: ADME, organism-based; settings: in vivo, 0.5 h; how it was run: as §2
[10] = system: Plasma; test: Biodistribution in plasma of 9L-glioma bearing rat at 1 to 3 mCi, iv after 5 mins; type: ADME, organism-based; settings: in vivo; how it was run: as §1
[11] = system: Kidney; test: Biodistribution in kidney of 9L-glioma bearing rat at 1 to 3 mCi, iv after 30 mins; type: ADME, organism-based; settings: in vivo, 0.5 h; how it was run: as §2
[12] = Biodistribution in urine of 9L-glioma bearing rat at 1 to 3 mCi, iv after 30 mins; type: ADME, organism-based; settings: in vivo, 0.5 h
How it was run: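 At 30 min, urine was drawn from the bladder by syringe after decapitation under halothane. Radioactivity was gamma-counted with decay correction and expressed as % of injected dose. Mean of three rats.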

[13] = Biodistribution in L-ventricle of 9L-glioma bearing rat at 1 to 3mCi, iv after 5 mins; type: ADME, organism-based, Heart left ventricle; settings: in vivo; how it was run: as §1
[14] = Biodistribution in urine of 9L-glioma bearing rat at 1 to 3 mCi, iv after 5 mins; type: ADME, organism-based; settings: in vivo
How it was run: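 In 9L-glioma rats injected iv (tail vein, conscious restraint) with 1–3 mCi of radiotracer, urine was drawn by syringe from the bladder at 5 or 20 min. Animals were killed by decapitation under halothane. Decay-corrected radioactivity was gamma-counted and expressed as percent of injected dose (%ID), averaged over three rats.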

[15] = Ratio of biodistribution in tumor to muscle of 9L-glioma bearing rat at 1 to 3 mCi, iv after 30 mins; type: ADME, organism-based; settings: in vivo, 0.5 h
[16] = Ratio of biodistribution in tumor to blood of 9L-glioma bearing rat at 1 to 3 mCi, iv after 30 mins; type: ADME, organism-based; settings: tumour, 0.5 h
[17] = Biodistribution in A-V-node of 9L-glioma bearing rat at 1 to 3 mCi, iv after 30 mins; type: ADME, organism-based; settings: in vivo, 0.5 h; how it was run: as §2
[18] = system: Liver; test: Biodistribution in liver of 9L-glioma bearing rat at 1 to 3 mCi, iv after 5 mins; type: ADME, organism-based; settings: in vivo; how it was run: as §1
[19] = system: Solar plexus; test: Biodistribution in solar plexus of 9L-glioma bearing rat at 1 to 3 mCi, iv after 5 mins; type: ADME, organism-based; settings: in vivo; how it was run: as §1
[20] = system: 9L; test: Biodistribution in tumor of 9L-glioma bearing rat at 1 to 3 mCi, iv after 30 mins; type: ADME, organism-based; settings: in vivo, 0.5 h; how it was run: as §2
[21] = system: Plasma; test: Biodistribution in plasma of 9L-glioma bearing rat at 1 to 3 mCi, iv after 30 mins; type: ADME, organism-based; settings: in vivo, 0.5 h; how it was run: as §2
[22] = Biodistribution in skeletal muscle of 9L-glioma bearing rat at 1 to 3 mCi, iv after 5 mins; type: ADME, organism-based, Muscle tissue; settings: in vivo; how it was run: as §1
[23] = system: Brain; test: Biodistribution in brain of 9L-glioma bearing rat at 1 to 3 mCi, iv after 30 mins; type: ADME, organism-based; settings: in vivo, 0.5 h; how it was run: as §2
[24] = Biodistribution in L-ventricle of 9L-glioma bearing rat at 1 to 3 mCi, iv after 30 mins; type: ADME, organism-based, Heart left ventricle; settings: in vivo, 0.5 h; how it was run: as §2
[25] = system: Lung; test: Biodistribution in lung of 9L-glioma bearing rat at 1 to 3 mCi, iv after 5 mins; type: ADME, organism-based; settings: in vivo; how it was run: as §1
[26] = system: Kidney; test: Biodistribution in kidney of 9L-glioma bearing rat at 1 to 3 mCi, iv after 5 mins; type: ADME, organism-based; settings: in vivo; how it was run: as §1
[27] = Biodistribution in L-Atrium of 9L-glioma bearing rat at 1 to 3 mCi, iv after 30 mins; type: ADME, organism-based, Left cardiac atrium; settings: in vivo, 0.5 h; how it was run: as §2
[28] = Biodistribution in R-Atrium of 9L-glioma bearing rat at 1 to 3 mCi, iv after 5 mins; type: ADME, organism-based, Right cardiac atrium; settings: in vivo; how it was run: as §1
[29] = system: Lung; test: Biodistribution in lung of 9L-glioma bearing rat at 1 to 3 mCi, iv after 30 mins; type: ADME, organism-based; settings: in vivo, 0.5 h; how it was run: as §2
[30] = Biodistribution in A-V-node of 9L-glioma bearing rat at 1 to 3 mCi, iv after 5 mins; type: ADME, organism-based; settings: in vivo; how it was run: as §1
[31] = system: Brain; test: Biodistribution in brain of 9L-glioma bearing rat at 1 to 3 mCi, iv after 5 mins; type: ADME, organism-based; settings: in vivo; how it was run: as §1
[32] = system: Solar plexus; test: Biodistribution in solar plexus of 9L-glioma bearing rat at 1 to 3 mCi, iv after 30 mins; type: ADME, organism-based; settings: in vivo, 0.5 h; how it was run: as §2
[33] = Biodistribution in skeletal muscle of 9L-glioma bearing rat at 1 to 3 mCi, iv after 30 mins; type: ADME, organism-based, Muscle tissue; settings: in vivo, 0.5 h; how it was run: as §2
[34] = Biodistribution in R-ventricle of 9L-glioma bearing rat at 1 to 3 mCi, iv after 30 mins; type: ADME, organism-based, Heart right ventricle; settings: in vivo, 0.5 h; how it was run: as §2

SMILES: C[N+]1(C)CCOC(O)(c2ccc(-c3ccc(C4(O)C[N+](C)(C[18F])CCO4)cc3)cc2)C1.O=S(=O)([O-])C(F)(F)F.[I-] (centres undefined)
- Drug uptake [1]: 1.467 % ID/g
- Drug uptake [2]: 0.378 % ID/g
- Drug uptake [3]: 0.734 % ID/g
- Drug uptake [4]: 0.999 % ID/g
- Drug uptake [5]: 0.262 % ID/g
- Drug uptake [6]: 0.53 % ID/g
- Drug uptake [7]: 0.952 % ID/g
- Drug uptake [8]: 0.824 % ID/g
- Drug uptake [9]: 1.536 % ID/g
- Drug uptake [10]: 3.732 % ID/g
- Drug uptake [11]: 5.935 % ID/g
- Drug uptake [12]: 27.6 % dose
- Drug uptake [13]: 0.438 % ID/g
- Drug uptake [14]: 10.2 % dose
- Ratio [15]: 3.024
- Ratio [16]: 0.978
- Drug uptake [17]: 0.6 % ID/g
- Drug uptake [18]: 1.228 % ID/g
- Drug uptake [19]: 1.186 % ID/g
- Drug uptake [20]: 0.359 % ID/g
- Drug uptake [21]: 1.272 % ID/g
- Drug uptake [22]: 0.194 % ID/g
- Drug uptake [23]: 0.03 % ID/g
- Drug uptake [24]: 0.253 % ID/g
- Drug uptake [25]: 0.944 % ID/g
- Drug uptake [26]: 8.676 % ID/g
- Drug uptake [27]: 0.767 % ID/g
- Drug uptake [28]: 2.023 % ID/g
- Drug uptake [29]: 0.533 % ID/g
- Drug uptake [30]: 5.607 % ID/g
- Drug uptake [31]: 0.042 % ID/g
- Drug uptake [32]: 1.009 % ID/g
- Drug uptake [33]: 0.123 % ID/g
- Drug uptake [34]: 0.243 % ID/g
